The source made the active and inactive calls. The calls are words filed in the database; no cut-off is given here.
Experiments:
[1] = Cell cycle arrest in human CL141T cells assessed as accumulation at G2/M phase at 2 x IC50 after 24 hrs by propidium iodide staining-based FACS flow cytometric analysis; assay type: functional
Summary of the method: (§1)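 CL141T cells treated at 0.5-, 1- and 2-fold IC50 for 24, 48 and 72 h. Cells fixed in ice-cold 70% EtOH, then stained with 4 μg/mL propidium iodide in PBS with 1% Triton X-100 and 0.1 mg/mL RNase A. Phase distribution from flow cytometry DNA histograms; sub-G1 fraction scored as well.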

[2] = tested on: KB; test: Cytotoxicity against human KB cells after 72 hrs by Alamar blue assay
[3] = Cell cycle arrest in human CL141T cells assessed as accumulation at G1 phase at 1 x IC50 to 2 x IC50 after 24 hrs by propidium iodide staining-based FACS flow cytometric analysis; assay type: functional; summary of the method: as §1
[4] = Cytotoxicity against human CL141T cells after 72 hrs by Alamar blue assay; assay type: functional, cell-based
Summary of the method: (§2)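 Cells exposed to compound for 72 h, then Alamar blue added with a further 10−12 h at 37 °C and a spectrophotometric read. IC50 from six or seven concentrations by median-effect analysis; mean ± STDEV, n = 3. CL141T is a line derived from a patient lung tumor passaged as a SCID mouse xenograft.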

[5] = tested on: Escherichia coli; test: Induction of Escherichia coli pEGFP-N1 DNA interstrand cross-linking at 1 to 10 uM after 2 hrs by alkaline agarose gel shift assay
Summary of the method: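 Plasmid pEGFP-N1 DNA (1500 ng) incubated with compound at 1, 5 and 10 μM in 3 mM NaCl/1 mM sodium phosphate pH 7.4/1 mM EDTA, 2 h at 37 °C. DNA then BamHI-linearized, EtOH-precipitated, denatured in 0.5 N NaOH/10 mM EDTA, run on 0.8% alkaline agarose at 4 °C (18 V, 22 h), stained with ethidium bromide.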

[6] = tested on: Mus musculus; test: Toxicity in nude mouse xenografted with human HT-29 cells assessed as body weight loss at 25 mg/kg, iv qd administered 4 days measured for 20 days; assay type: organism-based; set-up: dose 25 mg/kg, route intravenous; settings: in vivo, 480 h
[7] = tested on: MX1; test: Cytotoxicity against human MX1 cells after 72 hrs by SRB assay; assay type: functional, cell-based; settings: MX1, 72 h
[8] = Half life in rat plasma at 1 to 10 ug/mL after 1 to 4 hrs by HPLC analysis; assay type: ADME, cell-free
Summary of the method: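 Rat plasma spiked at 1 and 10 μg/mL and held 1, 2, 3 and 4 h at room temperature. Protein precipitated with acetonitrile containing 10 μg/mL propyl paraben internal standard, centrifuged, filtered. Analysed by reversed-phase C18 HPLC in acetonitrile/10 mM NaH2PO4 pH 4.5 (32:68). Stability given as mean relative error, at least three replicates per concentration.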

[9] = Cytotoxicity against human MES-SA cells after 72 hrs by Presto Blue assay; assay type: functional, cell-based
Summary of the method: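 MES-SA and doxorubicin-resistant MES-SA/dx5 cells exposed for 72 h, then PrestoBlue added for 3 h at 37 °C, absorbance read at 570 and 600 nm. IC50 by median-effect analysis of six or seven concentrations; mean ± STDEV of three to six independent experiments.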

[10] = tested on: HT-29; test: Antitumor activity against human HT-29 cells xenografted in nude mouse assessed as tumor growth inhibition at 25 mg/kg, iv qd administered 4 days measured on day 20; assay type: functional, organism-based; set-up: dose 25 mg/kg
[11] = tested on: NCI-H460; test: Induction of apoptosis in human H460 cells assessed as increase in cleaved caspase 3 expression at IC50 after 24 to 72 hrs by Western blotting analysis; assay type: functional, cell-based
Summary of the method: (§3)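 H460 cells treated at IC50 for 24 and 72 h. Lysate proteins separated by SDS-PAGE and blotted to nitrocellulose, blocked in 5% milk/PBST. Primary antibodies to caspase-3, caspase-7, PARP (full-length and cleaved) and β-actin applied for 1 h at room temperature or overnight at 4 °C; HRP secondary with ECL detection.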

[12] = Cytotoxicity against human OECM1 cells after 72 hrs by Alamar blue assay; assay type: functional, cell-based; settings: OECM1, 72 h; summary of the method: as §2
[13] = tested on: NCI-H460; test: Induction of apoptosis in human H460 cells assessed as increase in apoptotic cells at IC50 after 72 hrs by annexin V-FITC/propidium iodide staining-based FACS flow cytometric analysis (reference value: 9.29%); assay type: functional
[14] = tested on: NCI-H460; test: Induction of apoptosis in human H460 cells assessed as increase in cleaved caspase 7 expression at IC50 after 24 to 72 hrs by Western blotting analysis; assay type: functional, cell-based; summary of the method: as §3
[15] = Resistance factor, ratio of IC50 for human KB-VIN10 cells to IC50 for human KB cells; assay type: functional
[16] = tested on: HT-29; test: Cytotoxicity against human HT-29 cells after 72 hrs by Alamar blue assay; assay type: functional, cell-based; settings: HT-29, 72 h; summary of the method: as §2
[17] = Cytotoxicity against human KB-VIN10 cells after 72 hrs by Alamar blue assay; settings: KB-VIN10, 72 h

Activity [5]: Active | half-life [8]: 12.4 h
SMILES: Cc1c(CO)c(CO)c2n1Cc1c(c3ccccc3n1C)C2
Activity [1]: inactive | IC50 [2]: 2510 nM | Activity [3]: Active | IC50 [4]: 510 nM | Activity [6]: Toxic | IC50 [7]: 220 nM | IC50 [9]: 240 nM | TGI [10]: Active | Activity [11]: Active | IC50 [12]: 960 nM | Activity [13]: 61.35% | Activity [14]: Active | Ratio IC50 [15]: 0.52 | IC50 [16]: 3350 nM | IC50 [17]: 1310 nM
